TRAIL sens C8 – viability loss with TRAIL in NB7+C8 cells, primary screen, TRAIL sensitizer project, cell-based, ATPlite luminescence; inhibition (viability loss, TRAIL sensitization), % at 10 µM; 360,000 compounds, 1% hits;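 active = compounds causing at least 50% loss of cell viability in the single-dose screen, relative to plate controls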
FLuc inh counter – firefly luciferase enzyme inhibitors, primary screen, artefact control for luciferase-based inhibitor screens, biochemical, luminescence, ATPLite; Luciferin 4-monooxygenase (Photinus pyralis), P08659; 10 min; inhibition, % at 10 µM; 200,000 compounds, 1.5% hits;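 active = inhibition above about 50% when tested at 10 µM, limit read from the data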
Target sequence (P08659 whole entry, looked up): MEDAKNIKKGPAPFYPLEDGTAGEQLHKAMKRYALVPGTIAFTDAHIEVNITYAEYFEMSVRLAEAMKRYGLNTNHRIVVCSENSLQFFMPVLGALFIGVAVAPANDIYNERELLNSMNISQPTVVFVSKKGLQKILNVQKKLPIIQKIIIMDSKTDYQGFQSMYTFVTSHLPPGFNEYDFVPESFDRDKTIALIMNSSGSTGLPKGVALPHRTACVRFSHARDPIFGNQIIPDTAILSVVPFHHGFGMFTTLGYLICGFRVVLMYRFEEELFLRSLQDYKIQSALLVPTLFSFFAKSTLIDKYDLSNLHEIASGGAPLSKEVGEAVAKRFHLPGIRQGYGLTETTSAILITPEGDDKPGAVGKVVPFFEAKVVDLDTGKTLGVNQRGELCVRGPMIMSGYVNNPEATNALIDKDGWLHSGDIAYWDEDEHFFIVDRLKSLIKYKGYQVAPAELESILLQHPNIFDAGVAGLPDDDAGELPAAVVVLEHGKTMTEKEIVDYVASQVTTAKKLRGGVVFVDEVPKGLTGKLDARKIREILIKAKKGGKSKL
HSP90 refold inh – HSP90 inhibitors, primary screen, cell lysate, luminescence; Rabbit reticulocyte lysate, luciferase refolding luminescence, 3 h; Heat shock protein HSP 90 (rabbit reticulocyte lysate; luciferase refolding); 290,000 compounds, 0.91% hits; inhibition, % at 5.6 µM; AID 1789, 2009;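 active = inhibition above the screen-wide mean plus 3 SD, computed separately per campaign, cut at about 16% in these data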;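 also: 0% = DMSO wells and 100% = 60 µM geldanamycin wells; inhibitors lower the luminescence because luciferase stays unfolded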
PPC-1+TRAIL kill – compounds killing PPC-1 cancer cells with TRAIL present, primary screen, TRAIL potentiator project, ATPLite luminescence, uHTS | PPC-1 cells + TRAIL, ATPLite viability luminescence | cell killing (% activity), % at 4 µM or 5 µM | 220,000 compounds, 0.41% hits | AID 1443, 2008;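 active = cell killing above 50% in the first pass at 4 µM, then a duplicate retest at 5 µM averaging 50% or more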;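 also: plate controls were cells with TRAIL plus DMSO for no effect and medium-only wells lacking cells for full effect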
FLuc stim CS – FLuc activators, initial screening, artefact control for FLuc-dependent activation tests, biochemical, ATPlite luminescence | Luciferin 4-monooxygenase (Photinus pyralis), P08659 | ATPlite luciferase biochemical, 10 min; 0 = ATP-free wells, 1 = DMSO control | activation factor at 10 µM | 200,000 tested, under 10 active | AID 1027, 2008;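 active = luciferase activation factor, scaled between plate controls, of at least 2 with compound at 10 µM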
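System: Luciferase/luciferin detection reagent, cell-free biochemical luciferase assay | Medium: PBS buffer for ATP | Dosing: Test compounds dosed from 2 mM stocks in 100% DMSO | Timing: 10 min at ambient temperature | Signal: Luminescence measurement of luciferase light output | Evaluation: Luciferase activation, seen as luminescence increase over controls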
Active calls of the source: *; x = no result shown. This is a sample that favours compounds with a hit; in the whole collection about 2% have one here.

SMILES	TRAIL sens C8	FLuc inh counter	HSP90 refold inh	PPC-1+TRAIL kill	FLuc stim CS
Cc1sc2nc(C)n(/N=C/N(C)C)c(=O)c2c1C	-16.2	x	2.5	8.5	x
COc1ccc(/C=N/N2CCN(c3ccccc3OC)CC2)cc1OC	-4.5	2.2	1.6	11.1	1
CCOc1ccc(C(C)=O)cc1CN1C(=O)NC2(CCCCCCC2)C1=O	-10.4	-6.8	2.2	19.0	1.1
O=C1C(=NO)CCCc2ccccc21	-7.5	x	x	x	x
COc1cccc(/C=N/Nc2ncnc(Cl)c2N)c1O	59.4*	68.5*	2.3	60.4*	0.3
Fc1ccc(-c2nnc(-c3ccc(Cl)cc3Cl)o2)cc1	85.9*	89.4*	0.1	x	0.1
O=C1c2ccccc2NC(c2ccc(O)cc2)N1/N=C/c1ccc(O)cc1 (stereo not drawn)	9.4	7.2	6.2	26.1	0.9
CN(C)c1ccc(/C=C2/NC(=O)NC2=O)cc1	40.5	72.7*	0.6	36.4	0.3
O=C(c1ccc(Cl)s1)N1CCc2ccccc21	22.9	36.1	-3.1	22.8	0.6
O=C(Cc1ccccc1F)NCC1(N2CCOCC2)CCCCC1	11.9	x	0.0	14.4	x
CN(C)c1cccc(-c2nnc(SCCCC#N)o2)c1	14.4	55.5*	12.0	20.1	0.4
COc1ccc(/C=C2\Oc3ccccc3C2=O)cc1	72.0*	x	x	x	x
COc1ccc(C(=O)Nc2cc(OC)cc(OC)c2)cc1	30.1	66.2*	1.1	30.5	0.3
O=C(N/N=C/c1ccccc1Cl)c1n[nH]c2c1CCCC2	40.9	37.8	20.1*	42.2	0.6
CN(C)c1ccc(/C=N/N2C(=O)c3ccccc3C2=O)cc1	9.8	x	-1.0	6.7	x
Cc1ccc(CNc2ccc(N3CCOCC3)cc2)s1	67.8*	72.9*	1.6	14.6	0.3
COc1cc(/C=N/Nc2cccc3cccnc23)cc(OC)c1O	43.0	85.9*	3.2	15.1	0.1
CCCCCCc1cc2cc(C(=O)Nc3ccccc3)c(=O)oc2cc1O	60.3*	-0.1	-2.2	8.8	1
CCC1CCCCN1C(=O)CCc1nnc(Cc2cc(OC)ccc2OC)o1 (stereo not drawn)	6.2	x	3.1	-3.4	x
O=C(Nc1nnc(Cc2ccccc2)s1)Nc1ccccc1F	8.5	x	10.5	x	x
OCC[C@@H]1C[C@H](O)[C@@H](O)[C@@]2(OCCCc3cc(C(F)(F)F)ccc32)O1	3.8	x	x	x	x
CCCCCC(=O)Nc1nc(C)c(-c2csc(Nc3ccccc3OCC)n2)s1	7.7	-7.9	5.7	-0.1	1.1
CC1(C)C(=O)C2(C(=O)NCc3ccccc3)CCC1C2 (stereo not drawn)	-4.3	-10.7	16.5*	-4.9	1.1
N#CC(C#N)=C1NC2(CCCCC2)Cc2ccccc21	-13.7	x	2.2	6.5	x
O=C(Nc1ccc(Cc2ccncc2)cc1)c1ccc(Cl)c([N+](=O)[O-])c1	16.2	76.5*	-3.6	4.4	0.2
SMILES	TRAIL sens C8	FLuc inh counter	HSP90 refold inh	PPC-1+TRAIL kill	FLuc stim CS
COc1ccc(C(=O)COC(=O)c2ccco2)cc1	-6.0	72.0*	4.0	24.1	0.3
COc1ccccc1C(=O)NCCOc1ccc(C(C)(C)C)cc1	34.0	x	-0.4	x	x
COc1cc(OC)cc(C(=O)Nc2ccc3c(c2)OCCO3)c1	51.4*	x	-0.6	x	x
O=C(COC(=O)c1cccnc1Cl)c1ccc(OC(F)F)cc1	4.0	54.1*	-4.2	9.9	0.5
Brc1ccc(OCc2nc3ccccc3[nH]2)cc1	18.4	x	10.0	x	x
CS(=O)(=O)c1cccc(C(=O)OCC(=O)c2ccc3c(c2)OCCO3)c1	3.8	x	x	x	x
CCCCCCCC(=O)Nc1ccc(C(=O)N/N=C/c2cccc([N+](=O)[O-])c2)cc1	56.6*	-7.6	-1.3	20.0	1.1
COc1cc(C(=O)Nc2nc3ccccc3[nH]2)ccc1OC(F)F	47.5*	x	-1.4	-8.5	x
Cc1cc(C)c2sc(N(CCCN(C)C)C(=O)c3ccc(S(=O)(=O)N4CCCc5ccccc54)cc3)nc2c1	74.4*	x	x	x	x
CCCC(=O)Nc1ccc2c(c1)C(=O)N(C)C[C@@H](OC)[C@H](C)CN(Cc1ccc(-c3ccccn3)cc1)[C@@H](C)CO2	-0.9	x	x	x	x
O=C(NC(=S)N1CCc2ccccc21)c1ccccc1	50.7*	51.9*	2.4	8.4	0.5
O=C(NCCc1ccc([N+](=O)[O-])cc1)c1ccccc1	7.6	x	4.3	15.6	x
OC[C@@H]1CN(CCN2CCOCC2)C[C@H](n2cnc3c(Nc4ccccc4)ncnc32)O1	-14.9	x	x	x	x
O=C(Cc1cccc(NC(=O)C2CCCN(C(=O)CCc3ccccc3)C2)c1)Nc1ccc(C(=O)N2CCOCC2)cc1 (stereo not drawn)	2.3	x	x	x	x
NC(=S)n1[nH]c(-c2ccc([N+](=O)[O-])cc2)c(N=Nc2cccc([N+](=O)[O-])c2)c1=O	52.9*	-1.7	2.8	1.5	1
Cc1ccc2nc(-c3ccccc3)nn2c1	76.2*	x	x	x	x
CCCCCCn1cc(CN2CC(N3CCN(CCN(C)C)CC3)CS2(=O)=O)nn1 (stereo not drawn)	5.2	x	x	x	x
O=C(Nc1cccc(-c2nc3ccccc3s2)c1)c1cc(-n2cnnc2)ccc1Cl	23.8	9.9	-1.3	10.8	0.9
N#C/C(=C\c1ccc(N2CCOCC2)o1)c1nc2ccccc2[nH]1	56.9*	84.7*	2.7	13.7	0.2
CCC1(c2ccccc2)NC(=O)N(CC(=O)NNC(=O)COc2ccc(Cl)cc2C)C1=O (stereo not drawn)	-6.6	x	x	x	x
O=C1C(=C(I)I)c2ccccc2-c2ccccc21	93.7*	x	x	x	x
CC(C)Nc1ncnc2c1cnn2-c1ccc(Cl)cc1	56.9*	63.9*	15.2	36.7	0.4
O=C(CSc1cn(Cc2ccccc2)c2ccccc12)Nc1nccs1	-24.9	50.3*	-6.7	45.3	0.5
OC(c1ccc(F)cc1)c1nc(-c2cnc3ccccc3c2)cs1 (stereo not drawn)	9.8	x	x	x	x
O=C(O)COc1ccc2c(c1)O/C(=C\c1cccs1)C2=O	4.4	x	4.5	12.9	x
SMILES	TRAIL sens C8	FLuc inh counter	HSP90 refold inh	PPC-1+TRAIL kill	FLuc stim CS
CCOC(=O)c1nn(-c2ccc(C)cc2)cc1O	27.9	58.8*	6.3	13.3	0.4
COCCCN1C(=O)c2ccc(C(=O)Nc3cccc(OC)c3)cc2C1=O	-4.1	43.9	-4.5	-11.8	0.6
COC(=O)C1Cc2c([nH]c3ccccc23)C2CCC(=O)N12 (stereo not drawn)	-11.6	x	x	x	x
O=c1nc2n(c3ncccc13)CCC2	-5.1	-5.4	16.5*	3.2	1.1
Cn1/c(=N/N=C/c2ccccn2)sc2ccccc21	21.0	59.4*	-1.3	21.8	0.4
CC1SC2(NC1=O)C1CC3CC(C1)CC2C3 (stereo not drawn)	-3.5	-9.1	-2.8	11.8	1.1
Cc1cc(-c2ccc(F)cc2)n2ncc(-c3ccccc3)c2n1	64.3*	x	x	x	x
